Active and inactive are the calls of the source. No cut-off for these calls is given here.
Columns and labels:
SW480 = assay: Antiproliferative activity against human SW480 cells assessed as inhibition of cell viability measured for 6 to 7 days by cell titer glo assay; type: functional, cell-based
Procedure, shortened: (§1)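 Cells seeded in recommended growth medium, held overnight at 37°C in 5% CO2, then exposed to serial dilutions of inhibitor for 6–7 d. A time-zero plate was read with CellTiter-Glo at dosing. Luminescent viability read at the end. No-cell wells subtracted as background, data expressed as percent of DMSO control.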

COLO 320DM = assay: Antiproliferative activity against human COLO 320DM cells assessed as inhibition of cell viability measured for 6 to 7 days by cell titer glo assay; type: functional, cell-based
Procedure, shortened: (§2)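 Tumor lines plated in recommended growth media, overnight at 37°C, 5% CO2, then given serial dilutions; a T=0 plate read with CellTiter-Glo at dosing. After 6–7 d of exposure, viability read by CellTiter-Glo luminescence. No-cell wells subtracted, data expressed as % of DMSO control.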

HeLa = assay: Antiproliferative activity against human HeLa cells assessed as inhibition of cell viability measured for 6 to 7 days by cell titer glo assay; type: functional, cell-based
Procedure, shortened: (§3)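 Cells seeded in recommended growth medium, incubated overnight at 37°C in 5% CO2, then exposed to serial dilutions of inhibitor for 6–7 d. A parallel plate was read with CellTiter-Glo at compound addition as a T=0 value. The luminescent viability readout had no-cell background subtracted and was expressed as % of DMSO control.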

OVCAR-3 = assay: Antiproliferative activity against human OVCAR-3 cells assessed as inhibition of cell viability measured for 6 to 7 days by cell titer glo assay; type: functional, cell-based; procedure, shortened: as §1
A2780 = assay: Antiproliferative activity against human A2780 cells assessed as inhibition of cell viability measured for 6 to 7 days by cell titer glo assay; type: functional, cell-based; procedure, shortened: as §2
NCI-H460 = assay: Antiproliferative activity against human NCI-H460 cells assessed as inhibition of cell viability measured for 6 to 7 days by cell titer glo assay; type: functional, cell-based; procedure, shortened: as §1
NCI-H1155 = assay: Antiproliferative activity against human NCI-H1155 cells assessed as inhibition of cell viability measured for 6 to 7 days by cell titer glo assay; type: functional, cell-based; procedure, shortened: as §3
U-266 = assay: Antiproliferative activity against human U266B1 cells assessed as inhibition of cell viability measured for 6 to 7 days by cell titer glo assay; type: functional, cell-based
HT = assay: Antiproliferative activity against human HT cells assessed as inhibition of cell viability measured for 6 to 7 days by cell titer glo assay; type: functional, cell-based; procedure, shortened: as §3
Farage = assay: Antiproliferative activity against human Farage cells assessed as inhibition of cell viability measured for 6 to 7 days by cell titer glo assay; type: functional, cell-based; procedure, shortened: as §2
BC-3 = assay: Antiproliferative activity against human BC-3 cells assessed as inhibition of cell viability measured for 6 to 7 days by cell titer glo assay; type: functional, cell-based; procedure, shortened: as §2
ST486 = assay: Antiproliferative activity against human ST486 cells assessed as inhibition of cell viability measured for 6 to 7 days by cell titer glo assay; type: functional, cell-based; procedure, shortened: as §1
GA-10 = assay: Antiproliferative activity against human GA-10 cells assessed as inhibition of cell viability measured for 6 to 7 days by cell titer glo assay; type: functional, cell-based; procedure, shortened: as §2
[1] = Antiproliferative activity against human EB1 cells assessed as inhibition of cell viability measured for 6 to 7 days by cell titer glo assay; type: functional, cell-based; procedure, shortened: as §2
[2] = Antiproliferative activity against human 1A2 cells assessed as inhibition of cell viability measured for 6 to 7 days by cell titer glo assay; type: functional, cell-based; procedure, shortened: as §2
JVM-3 = assay: Antiproliferative activity against human JVM-3 cells assessed as inhibition of cell viability measured for 6 to 7 days by cell titer glo assay; type: functional, cell-based; procedure, shortened: as §3
NOMO-1 = assay: Antiproliferative activity against human NOMO-1 cells assessed as inhibition of cell viability measured for 6 to 7 days by cell titer glo assay; type: functional, cell-based; procedure, shortened: as §1
OCI-AML-3 = assay: Antiproliferative activity against human OCI-AML-3 cells assessed as inhibition of cell viability measured for 6 to 7 days by cell titer glo assay; type: functional, cell-based; procedure, shortened: as §1
[3] = Antiproliferative activity against human M-07e cells assessed as inhibition of cell viability measured for 6 to 7 days by cell titer glo assay; type: functional, cell-based; procedure, shortened: as §3
HEL 92.1.7 = assay: Antiproliferative activity against human HEL 92.1.7 cells assessed as inhibition of cell viability measured for 6 to 7 days by cell titer glo assay; type: functional, cell-based; procedure, shortened: as §2
KCL-22 = assay: Antiproliferative activity against human KCL-22 cells assessed as inhibition of cell viability measured for 6 to 7 days by cell titer glo assay; type: functional, cell-based; procedure, shortened: as §3
[4] = Antiproliferative activity against human ALL-SIL cells assessed as inhibition of cell viability measured for 6 to 7 days by cell titer glo assay; type: functional, cell-based; procedure, shortened: as §2
MOLT-3 = assay: Antiproliferative activity against human MOLT-3 cells assessed as inhibition of cell viability measured for 6 to 7 days by cell titer glo assay; type: functional, cell-based; procedure, shortened: as §3
CCRF-CEM = assay: Antiproliferative activity against human CCRF-CEM cells assessed as inhibition of cell viability measured for 6 to 7 days by cell titer glo assay; type: functional, cell-based; procedure, shortened: as §2
HuT78 = assay: Antiproliferative activity against human HuT78 cells assessed as inhibition of cell viability measured for 6 to 7 days by cell titer glo assay; type: functional, cell-based; procedure, shortened: as §3
[5] = In vivo inhibition of Aurora B in human HCT-116 cells xenografted in athymic nude mouse assessed as reduction in HH3-S10 phosphorylation at 100 mg/kg, ip single dose measured upto 24 hrs relative to control; type: functional; parameters: scale not given: the % may be the effect or the level left
HCT-116 [6] = assay: In vivo inhibition of Aurora B in human HCT-116 cells xenografted in athymic nude mouse assessed as inhibition of HH3-S10 phosphorylation administered as single ip dose incubated for 0.5 to 72 hrs; type: functional, organism-based; conditions: dose 25-100 mg/kg, time 0.5-72 hrs
K562 = assay: Antitumor activity in human K562 cells xenografted in SCID mouse assessed as reduction in tumor growth at 100 mg/kg, ip administered once daily for 5 consecutive days with 2 days off scheduled for 3 cycles measured upto 60 days; type: functional, organism-based; conditions: time 60.0 day
[7] = Toxicity in SCID nude mouse xenografted with human K562 cells assessed as body weight loss at 100 mg/kg, ip administered once daily for 5 consecutive days with 2 days off scheduled for 3 cycles measured upto 60 days; type: organism-based; conditions: in vivo, 1440 h, time < 60 day
MV-4-11 (human) [8] = assay: Antitumor activity in human MV-4-11 cells xenografted in NOD-SCID mouse assessed as median survival time at 10 mg/kg, ip administered once daily for 5 consecutive days with 2 days off scheduled for 3 cycles measured upto 120 days; conditions: time <= 120 day
MV-4-11 (human) [9] = assay: Antitumor activity in human MV-4-11 cells xenografted in NOD-SCID mouse assessed as median survival time at 20 mg/kg, ip administered once daily for 5 consecutive days with 2 days off scheduled for 3 cycles measured upto 120 days; conditions: time <= 120 day
A549 = assay: Antitumor activity in human A549 cells xenografted in nude mouse assessed as reduction in tumor growth at 25 to 100 mg/kg, ip administered once daily for 5 consecutive days with 2 days off scheduled for 3 cycles measured upto 60 days; conditions: dose 25-100 mg/kg, time <= 60.0 day
HCT-116 [10] = assay: Antitumor activity in human HCT-116 cells xenografted in nude mouse assessed as reduction in tumor growth at 25 to 100 mg/kg, ip administered once daily for 5 consecutive days with 2 days off scheduled for 3 cycles measured upto 60 days; conditions: dose 25-100 mg/kg, time <= 60.0 day

CCn1cc(-c2ccnc3[nH]c(-c4cccc(CN(C)C)c4)cc23)c(-c2ccc(NC(=O)N(C)C)cc2)n1 [GSK-1070916]
EC50 (SW480): 3 nM
EC50 (COLO 320DM): 96 nM
EC50 (HeLa): 13 nM
EC50 (OVCAR-3): 3 nM
EC50 (A2780): 5 nM
EC50 (NCI-H460): 14 nM
EC50 (NCI-H1155): 40 nM
EC50 (U-266): 422 nM
EC50 (HT): 7 nM
EC50 (Farage): 7 nM
EC50 (BC-3): 27 nM
EC50 (ST486): 2 nM
EC50 (GA-10): 4 nM
EC50 [1]: 7 nM
EC50 [2]: 9 nM
EC50 (JVM-3): 2 nM
EC50 (NOMO-1): 2 nM
EC50 (OCI-AML-3): 4 nM
EC50 [3]: 13 nM
EC50 (HEL 92.1.7): 60 nM
EC50 (KCL-22): 5 nM
EC50 [4]: 2 nM
EC50 (MOLT-3): 5 nM
EC50 (CCRF-CEM): 7 nM
EC50 (HuT78): 14 nM
Activity [5]: >60%
Activity (HCT-116 [6]): Dose-Dependent Effect
Activity (K562): Active
Activity [7]: Toxic
MST (MV-4-11 (human) [8]): 70 days
MST (MV-4-11 (human) [9]): 103 days
Activity (A549): Active
Activity (HCT-116 [10]): Active
